Data set [1] relates to Pseudomonas aeruginosa. The data set is described as follows: Antimicrobial activity against Pseudomonas aeruginosa PAO1 harboring pUCP carrying VIM-1 gene by Etest method. The format is functional. A digest of the protocol:
(§1)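 Etest MICs of piperacillin, piperacillin-tazobactam, ceftazidime, cefepime, cefotaxime, aztreonam, imipenem and meropenem, run per manufacturer's recommendations. Strains were E. coli XL1-Blue or P. aeruginosa PAO1 carrying pUCP24-derived plasmids with blaVIM-1 or blaVIM-13 (cloned by EcoRI) inserted in the lacZ-promoter orientation. E. coli transformants were selected on 10 μg/ml gentamicin MacConkey agar; PAO1 electroporants were selected on 50 μg/ml gentamicin LB agar.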

Data set [2] has as its system Pseudomonas aeruginosa. Kind of data set: Antimicrobial activity against Pseudomonas aeruginosa PAO1 by Etest method. The format is functional.
The test system of data set [3] is Escherichia coli. Kind of data set: Antimicrobial activity against Escherichia coli XL1-Blue harboring pUCP carrying VIM-1 gene by Etest method. In kind it is functional. A digest of the protocol: as §1
The test system of data set [4] is Pseudomonas aeruginosa. The data set is described as follows: Antimicrobial activity against Pseudomonas aeruginosa PAO1 harboring pUCP carrying VIM-13 gene by Etest method. The format is functional. A digest of the protocol: as §1
For data set [5], the system named is Pseudomonas aeruginosa. Kind of data set: Antimicrobial activity against Pseudomonas aeruginosa isolate PA-SL2 harboring blaVIM-13 gene by Etest method. The format is functional.
The test system of data set [6] is Pseudomonas aeruginosa. Kind of data set: Antimicrobial activity against Pseudomonas aeruginosa isolate PA-SD2 harboring blaVIM-1 gene by Etest method. In kind it is functional.
For data set [7], the system named is Escherichia coli. The data set is described as follows: Antimicrobial activity against Escherichia coli XL1-Blue by Etest method in presence of Tazobactam. In kind it is functional.
Data set [8] has as its system Pseudomonas aeruginosa. Kind of data set: Antimicrobial activity against Pseudomonas aeruginosa isolate PA-SL2 harboring blaVIM-13 gene by Etest method in presence of Tazobactam. In kind it is functional.
Data set [9] relates to Escherichia coli. Kind of data set: Antimicrobial activity against Escherichia coli XL1-Blue harboring pUCP carrying VIM-13 gene by Etest method. The format is functional. A digest of the protocol:
as §1

Data set [10] concerns Pseudomonas aeruginosa. Kind of data set: Antimicrobial activity against Pseudomonas aeruginosa isolate PA-SD2 harboring blaVIM-1 gene by Etest method in presence of Tazobactam. The format is functional.
Data set [11] relates to Pseudomonas aeruginosa. The data set is described as follows: Antimicrobial activity against Pseudomonas aeruginosa PAO1 by Etest method in presence of Tazobactam. The format is functional. A digest of the protocol: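 Etest MICs of piperacillin-tazobactam for P. aeruginosa PAO1 electroporated with pUCP24 carrying cloned blaVIM-1 or blaVIM-13, with the insert in lacZ promoter orientation. Transformants were selected on 50 μg/ml gentamicin LB agar. Testing followed the manufacturer's recommendations, with CLSI breakpoints.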

For data set [12], the system named is Escherichia coli. The data set is described as follows: Antimicrobial activity against Escherichia coli XL1-Blue harboring pUCP carrying VIM-13 gene by Etest method in presence of Tazobactam. The format is functional. A digest of the protocol:
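blaVIM-13 was PCR-amplified, passed through pGEM-T, and moved as an EcoRI fragment into pUCP24, with the insert oriented with the lacZ promoter (checked by PCR and sequencing). It was transformed into CaCl2-competent E. coli XL1-Blue and selected on MacConkey agar with 10 μg/ml gentamicin. Piperacillin-tazobactam MIC was read by Etest strip.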

Data set [13] relates to Pseudomonas aeruginosa. The data set is described as follows: Antimicrobial activity against Pseudomonas aeruginosa PAO1 harboring pUCP carrying VIM-13 gene by Etest method in presence of Tazobactam. In kind it is functional.
Data set [14] relates to Escherichia coli. Kind of data set: Antimicrobial activity against Escherichia coli XL1-Blue by Etest method. The format is functional.
The subject of data set [15] is Escherichia coli. The data set is described as follows: Antimicrobial activity against Escherichia coli XL1-Blue harboring pUCP carrying VIM-1 gene by Etest method in presence of Tazobactam. In kind it is functional. A digest of the protocol: as §1
Data set [16] deals with Pseudomonas aeruginosa. The data set is described as follows: Antimicrobial activity against Pseudomonas aeruginosa PAO1 harboring pUCP carrying VIM-1 gene by Etest method in presence of Tazobactam. In kind it is functional.
The subject of data set [17] is C[C@@H](O)[C@H]1C(=O)N2C(C(=O)O)=C(S[C@@H]3CN[C@H](C(=O)N(C)C)C3)[C@H](C)[C@H]12. Conditions: Pseudomonas aeruginosa.
Data set [18] concerns CC1(C)S[C@@H]2[C@H](NC(=O)[C@H](N)c3ccccc3)C(=O)N2[C@H]1C(=O)O. Conditions: Pseudomonas aeruginosa.
For data set [19], the system named is CO/N=C(\C(=O)N[C@@H]1C(=O)N2C(C(=O)O)=C(COC(N)=O)CS[C@H]12)c1ccco1. The conditions noted are these: Pseudomonas aeruginosa.
The subject of data set [20] is CC(=O)OCC1=C(C(=O)O)N2C(=O)[C@@H](NC(=O)Cc3cccs3)[C@H]2SC1. Conditions: Pseudomonas aeruginosa.
Data set [21] relates to CCN1CCN(C(=O)N[C@@H](C(=O)N[C@@H]2C(=O)N3[C@@H]2SC(C)(C)[C@@H]3C(=O)O)c2ccccc2)C(=O)C1=O. Conditions: Pseudomonas aeruginosa.
Data set [22] concerns CC(C)(O/N=C(\C(=O)N[C@@H]1C(=O)N2C(C(=O)[O-])=C(C[n+]3ccccc3)CS[C@H]12)c1csc(N)n1)C(=O)O. Conditions: Pseudomonas aeruginosa.
Data set [23] concerns CO/N=C(\C(=O)N[C@@H]1C(=O)N2C(C(=O)O)=C(COC(C)=O)CS[C@H]12)c1csc(N)n1. Conditions: Pseudomonas aeruginosa.
Data set [24] deals with CC1(C)S[C@@H]2[C@H](NC(=O)Cc3ccccc3)C(=O)N2[C@H]1C(=O)O. Conditions: Pseudomonas aeruginosa.
Data set [25] relates to C[C@@H](O)[C@H]1C(=O)N2C(C(=O)O)=C(S[C@@H]3CN[C@H](C(=O)N(C)C)C3)[C@H](C)[C@H]12. The conditions noted are these: Pseudomonas aeruginosa. This is another data set of the same source.
The subject of data set [26] is CC1(C)S[C@@H]2[C@H](NC(=O)[C@H](N)c3ccccc3)C(=O)N2[C@H]1C(=O)O. Conditions: Pseudomonas aeruginosa. This is another data set of the same source.
Data set [27] relates to CO/N=C(\C(=O)N[C@@H]1C(=O)N2C(C(=O)O)=C(COC(N)=O)CS[C@H]12)c1ccco1. Conditions: Pseudomonas aeruginosa. This is another data set of the same source.
Data set [28] has as its system CC(=O)OCC1=C(C(=O)O)N2C(=O)[C@@H](NC(=O)Cc3cccs3)[C@H]2SC1. The conditions noted are these: Pseudomonas aeruginosa. This is another data set of the same source.
The test system of data set [29] is CCN1CCN(C(=O)N[C@@H](C(=O)N[C@@H]2C(=O)N3[C@@H]2SC(C)(C)[C@@H]3C(=O)O)c2ccccc2)C(=O)C1=O. Conditions: Pseudomonas aeruginosa. The source holds these as a separate data set.
Data set [30] has as its system CC(C)(O/N=C(\C(=O)N[C@@H]1C(=O)N2C(C(=O)[O-])=C(C[n+]3ccccc3)CS[C@H]12)c1csc(N)n1)C(=O)O. The conditions noted are these: Pseudomonas aeruginosa. The source holds these as a separate data set.
Data set [31] relates to CO/N=C(\C(=O)N[C@@H]1C(=O)N2C(C(=O)O)=C(COC(C)=O)CS[C@H]12)c1csc(N)n1. The conditions noted are these: Pseudomonas aeruginosa. The source holds these as a separate data set.
For data set [32], the system named is CC1(C)S[C@@H]2[C@H](NC(=O)Cc3ccccc3)C(=O)N2[C@H]1C(=O)O. Conditions: Pseudomonas aeruginosa. The source holds these as a separate data set.

≈ marks a conversion by molar mass, not a printed value.

The term MIC denotes the lowest concentration found to suppress growth. As for `CCN1CCN(C(=O)N[C@@H](C(=O)N[C@@H]2C(=O)N3[C@@H]2SC(C)(C)[C@@H]3C(=O)O)c2ccccc2)C(=O)C1=O` [PIPERACILLIN], the MIC was 64 µg/mL (≈ 124 µM) against Pseudomonas aeruginosa [1]; 3 µg/mL (≈ 5.8 µM) against Pseudomonas aeruginosa [2]; 6 µg/mL (≈ 11.6 µM) in the data set with Escherichia coli [3]; 192 µg/mL (≈ 371 µM) against Pseudomonas aeruginosa [4]; greater than 256 µg/mL with Pseudomonas aeruginosa [5]; greater than 256 µg/mL in the data set on Pseudomonas aeruginosa [6]. For the same compound, the MIC in the data set on Escherichia coli [7] is 1 µg/mL; in the data set with Pseudomonas aeruginosa [8] it was greater than 256 µg/mL; against Escherichia coli [9], 8 µg/mL (≈ 15.5 µM); with Pseudomonas aeruginosa [10] it was greater than 256 µg/mL; in the data set on Pseudomonas aeruginosa [11] it was 3 µg/mL; in the data set on Escherichia coli [12] it was 8 µg/mL. The MIC with Pseudomonas aeruginosa [13] was determined as 192 µg/mL; in the data set with Escherichia coli [14], 1.5 µg/mL (≈ 2.9 µM); in the data set on Escherichia coli [15] it was 6 µg/mL; in the data set on Pseudomonas aeruginosa [16], 48 µg/mL.
A word on the Km: it is the concentration of substrate that gives half-maximal velocity. For orientation: kcat means the number of substrate molecules converted per active site and unit of time at saturation. In general, kcat/Km refers to the second-order rate constant that governs catalysis at low substrate concentration. In the case of “Class B carbapenemase VIM-13 (Pseudomonas aeruginosa) (from UniProt Q2HY42)”, the Km turned out to be 15.5 µM in data set [17]; 197 µM in data set [18]; 56 µM in data set [19]; 76 µM in data set [20]; 729 µM in data set [21]; 509 µM in data set [22]. Further, the Km turned out to be 233 µM in [23] and 1130 µM in [24]. The kcat turned out to be 9 s⁻¹ in data set [17]; 67 s⁻¹ in data set [18]; 283 s⁻¹ in data set [19]; 656 s⁻¹ in data set [20]; 362 s⁻¹ in data set [21]; 10 s⁻¹ in [22]. The kcat in data set [23] was 612 s⁻¹; in data set [24] it was 757 s⁻¹. Besides, the kcat/Km in data set [25] was found to be 592000 M⁻¹ s⁻¹; in data set [26], 340000 M⁻¹ s⁻¹; in data set [27], 5e+06 M⁻¹ s⁻¹; in [28], 8.6e+06 M⁻¹ s⁻¹; in [29], 490000 M⁻¹ s⁻¹; in data set [30], 1.9 M⁻¹ s⁻¹. In addition, the kcat/Km came to 2.6e+06 M⁻¹ s⁻¹ in [31] and 670000 M⁻¹ s⁻¹ in [32].
